Results from different studies.
Target: Myosin-IIIb (MYO3B, Homo sapiens, UniProt Q8WXR4)
Residues used in one study (Q8WXR4 1-1341): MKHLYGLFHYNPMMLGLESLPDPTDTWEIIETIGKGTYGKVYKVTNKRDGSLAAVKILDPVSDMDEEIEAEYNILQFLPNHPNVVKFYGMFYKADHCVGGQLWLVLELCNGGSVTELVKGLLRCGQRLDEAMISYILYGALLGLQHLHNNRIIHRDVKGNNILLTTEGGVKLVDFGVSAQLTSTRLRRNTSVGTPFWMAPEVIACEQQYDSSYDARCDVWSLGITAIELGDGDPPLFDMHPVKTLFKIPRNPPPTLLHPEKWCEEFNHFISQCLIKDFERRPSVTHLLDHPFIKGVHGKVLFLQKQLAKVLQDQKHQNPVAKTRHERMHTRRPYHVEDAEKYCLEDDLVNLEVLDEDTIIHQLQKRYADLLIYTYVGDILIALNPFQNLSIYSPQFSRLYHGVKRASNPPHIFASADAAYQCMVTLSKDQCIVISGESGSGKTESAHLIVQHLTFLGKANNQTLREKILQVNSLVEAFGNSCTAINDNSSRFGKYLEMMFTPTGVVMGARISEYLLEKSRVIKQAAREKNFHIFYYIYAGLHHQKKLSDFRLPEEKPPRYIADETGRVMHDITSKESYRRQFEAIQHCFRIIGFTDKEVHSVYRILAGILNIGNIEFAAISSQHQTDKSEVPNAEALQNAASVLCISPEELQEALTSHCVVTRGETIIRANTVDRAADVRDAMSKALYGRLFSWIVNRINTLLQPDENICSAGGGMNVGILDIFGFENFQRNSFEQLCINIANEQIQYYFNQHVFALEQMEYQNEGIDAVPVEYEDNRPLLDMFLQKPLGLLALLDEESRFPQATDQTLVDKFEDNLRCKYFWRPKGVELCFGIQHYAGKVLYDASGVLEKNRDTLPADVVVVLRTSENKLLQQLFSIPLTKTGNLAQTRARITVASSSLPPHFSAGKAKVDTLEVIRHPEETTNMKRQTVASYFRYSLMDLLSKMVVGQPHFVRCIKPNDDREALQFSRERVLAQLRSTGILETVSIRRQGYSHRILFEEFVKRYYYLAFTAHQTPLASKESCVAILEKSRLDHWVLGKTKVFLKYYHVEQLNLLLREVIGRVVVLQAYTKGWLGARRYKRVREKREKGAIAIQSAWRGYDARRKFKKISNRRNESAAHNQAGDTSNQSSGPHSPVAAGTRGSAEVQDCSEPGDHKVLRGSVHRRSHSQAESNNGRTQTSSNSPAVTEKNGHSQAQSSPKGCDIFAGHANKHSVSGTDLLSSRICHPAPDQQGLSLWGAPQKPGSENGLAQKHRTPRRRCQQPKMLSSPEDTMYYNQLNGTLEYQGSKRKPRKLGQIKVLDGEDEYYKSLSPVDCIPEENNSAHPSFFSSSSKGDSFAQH

Cc1ccc(C(=O)Nc2ccc(CN3CCN(C)CC3)c(C(F)(F)F)c2)cc1C#Cc1cnc2cccnn12 — remaining activity (enzyme activity; 23.5 nM): 79%
O=C(Nc1cnn(-c2csc(C(=O)NC3COC3)c2)c1)Nc1ccccc1Cl — remaining activity (enzyme activity, inhibitor; 5 µM): 128%
CCN(CC)CCNC(=O)c1c(C)[nH]c(/C=C2\C(=O)Nc3ccc(Cl)cc32)c1C — remaining activity (enzyme activity, inhibitor; 0.5 µM): 41.3%
CN1CCN(C(=O)c2ccc3cc(CCNc4ccnc5ccc(C#N)cc45)ccc3c2)CC1 — inhibition (binding, competition with immobilised ligand; 2 µM): > 35%
C[S+]([O-])c1ccc(-c2nc(-c3ccncc3)c(-c3ccc(F)cc3)[nH]2)cc1 (centres unmarked) — remaining signal (cell-free assay; 0.5 µM): 104%
Nc1ncnc2occ(-c3ccc(NC(=O)Nc4cc(C(F)(F)F)ccc4F)cc3)c12 — remaining signal (cell-free assay; 20 µM): 25%
CC(C)(O)[C@H]1CC[C@H](Nc2ccc3ncc(-c4cccc(C(F)(F)F)c4)n3n2)CC1 — remaining activity (enzyme activity, inhibitor; 1 µM): 85.1%
O=C(O)c1ccc2c3c1cccc3c(=O)n1c3ccccc3nc21 — remaining activity (enzyme activity, inhibitor; 0.5 µM): 96.7%
CCC(=N\O)/C(C)=C/c1ccc(F)cc1 — remaining binding (binding, competition with immobilised ligand; 1 µM): 100%
CN1CC(Oc2cnc(C#N)cc2-c2ccn3nc(NC(=O)C4CC4)cc3c2)C1 — inhibition (enzyme activity, inhibitor; 1 µM): -2%
CSc1cccnc1N1CCN(Cc2nc3ccccc3[nH]2)CC1 — remaining binding (binding, competition with immobilised ligand; 1 µM): 100%
Cc1sc(C(=O)NC2COC2)cc1-n1cc(NC(=O)Nc2c(F)cccc2Cl)cn1 — remaining activity (enzyme activity, inhibitor; 10 µM): 73.5%
COc1cc(Cl)c(C(=O)N[C@@H](CN[C@H]2CC[C@@H](N)CC2)Cc2ccc(C#N)cc2)cc1-c1ccc(CN[C@H](C)c2ccc(C)cc2)o1 — remaining activity (enzyme activity, inhibitor; 1 µM): 116%
Cn1nc(C(=O)NCc2ccc(C(=O)O)cc2)cc1-c1ccc2[nH]ccc2c1 — remaining binding (binding, competition with immobilised ligand; 0.1 µM): 100%
